PGC1a Ac signal – raises PGC1a acetylation signal in U2OS cells; U2OS PGC1a acetylation AlphaScreen, overnight; activation, % at 15.6 µM; actives 0.21% (n = 350,000); AID 651723;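 active = every replicate reaching activation of at least 50%, whatever the mean replicate activation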;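 note: hits raise the AlphaScreen acetylation signal above neutral controls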
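detection = AlphaScreen lysate read | assay system = U2OS cells expressing flag-PGC1a plus GCN5 | input = 7000 cells/well | dosing = one concentration | times = compound overnight at 37 °C, each detection step 1 h RT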
* hit, by the source's call. A selection follows.

SMILES	PGC1a Ac signal
O=S(=O)(NCCSc1ccc(Cl)cc1)c1ccc(F)cc1	-40
CC1CCCC(C)N1C(=S)NCc1ccco1 (configuration not stated)	-47
Cc1ccc(CC(=O)N2CCN(c3ccc([N+](=O)[O-])cc3)CC2)cc1	113*
O=[N+]([O-])c1ccccc1-c1ccc(C(=S)N2CCN(c3ccccc3)CC2)o1	-41
Cc1cc(C(=O)CSc2nnc(-c3ccccc3)o2)c(C)n1CC1COc2ccccc2O1 (configuration not stated)	-51
O=c1[nH]c(=O)c2[nH]c(=S)[nH]c2[nH]1	-60
COC(=O)c1ccc2c(c1)C(C)(C)C(/C=C/c1ccc(O)cc1)=[N+]2C	59*
Cc1ccc(C)c(S(=O)(=O)N(C(=O)c2ccncc2)c2ccc(OC(=O)c3ccncc3)cc2)c1	-44
CCn1c(C(=O)NC2CCC(C)CC2)cc2sccc21 (configuration not stated)	-44
CCOc1ccc2nnc(-c3ccc(Br)cc3)n2n1	52*
CC(=O)Nc1ccc(NC(=O)CN(c2cccc([N+](=O)[O-])c2)S(C)(=O)=O)cc1	455*
C[C@@H]1CN([C@@H](C)CO)C(=O)c2cc(/C=C/c3ccccc3)cnc2O[C@@H]1CN(C)Cc1cccnc1	-46
CC(C)C12CN3CC(C(C)C)(CN(C1)C3c1ccc3c(c1)OCO3)C2=O (configuration not stated)	80*
C[C@@H]1CN([C@H](C)CO)C(=O)c2cccc(NC(=O)c3nc4ccccc4s3)c2O[C@@H]1CN(C)CC1CCCCC1	-59
C[C@H]1CN([C@@H](C)CO)S(=O)(=O)c2ccc(C#CC3CCCCC3)cc2O[C@@H]1CN(C)Cc1cccnc1	-64
O=C(Cn1ncc(Cl)c(Cl)c1=O)N1CCN(S(=O)(=O)c2ccc3ccccc3c2)CC1	-77
CCN(CC)CCNc1nc(-c2ccc(OC)cc2)c(-c2ccc(OC)cc2)s1	-45
COc1cccc2c1C(CO)N1C(C#N)C3CC(C(=O)O)C(C1C2)N3C (configuration not stated)	-66
CCN(C(=O)CN1CCN(c2ccccc2O)CC1)c1c(N)n(Cc2ccccc2)c(=O)[nH]c1=O	-50
CCOC(=O)/C(C#N)=C1/C(=O)N(Cc2ccccc2)c2ccccc21	-73
O=C(NC(=S)Nc1ccc(CN2CCCCC2)cc1)c1cc2ccccc2o1	-43
COc1ccc(C2=NOC(C(=O)Nc3cccnc3)C2)cc1 (configuration not stated)	64*
Cc1nc2ccccc2n2c(O)c(CC(=O)O)cc12	-41
C[C@H](CO)N1C[C@H](C)[C@@H](CN(C)Cc2ccc3c(c2)OCO3)Oc2cc(Br)ccc2S1(=O)=O	51*
O=C(c1ccco1)N1N=C(c2ccc(Cl)cc2)CC1(O)C(F)(F)F (configuration not stated)	-42
SMILES	PGC1a Ac signal
CC(C)CC#Cc1ccc2c(c1)O[C@@H](CN(C)Cc1ccc3c(c1)OCO3)[C@H](C)CN([C@H](C)CO)S2(=O)=O	-53
CCC1(CC)Cc2ccccc2-c2nc(CN(C)C)[nH]c(=O)c21	53*
C[C@H](CO)N1C[C@H](C)[C@H](CN(C)S(=O)(=O)c2ccc(F)cc2)Oc2ccc(NS(=O)(=O)c3cn(C)cn3)cc2C1=O	-51
C[C@H]1CN([C@@H](C)CO)C(=O)c2cc(C#CC(C)(C)O)cnc2O[C@@H]1CN(C)C(=O)C1CCC1	-101
Cc1cc(=O)[nH]c(SCC(=O)N2CCc3ccccc3C2)n1	-52
CCOc1ccc(C(=O)N/N=C(\c2ccccc2)c2ccccn2)cc1	-80
O=C1CN(C(=O)Cn2ncc(Cl)c(Cl)c2=O)c2ccccc2N1	74*
Nc1cc2ccncc2c2ccccc12	-42
CC(C)n1c(=S)[nH]c2cc(Cl)ccc21	-69
Cc1cccc(C(=O)Nc2ccc(C(=O)/C=C/c3cccnc3)cc2)c1	-54
CCOC(=O)CC(S(=O)(=O)c1ccccc1)S(=O)(=O)c1ccccc1	96*
CN(C)c1ccc(C=C2SC(=S)NC2=O)cc1	-51
O=C(C[C@@H]1CC[C@@H]2[C@H](COC[C@@H](O)CN2S(=O)(=O)c2ccc(Cl)cc2)O1)N[C@@H]1CCN(Cc2ccccc2)C1	-48
C[C@H]1CN([C@@H](C)CO)C(=O)CCCn2nncc2CO[C@@H]1CN(C)C(=O)c1ccc(N2CCN(C)CC2)cc1	-56
CCCCCCCCCSc1n[nH]c(N)n1	-25
COc1ccc(OC)c(/C=N/NC(=O)c2[nH]ncc2Br)c1	-44
COc1ccc(OC)c(CN2CCN(C(=O)c3ccc(NS(=O)(=O)c4cccc([N+](=O)[O-])c4)cc3)CC2)c1	-40
Cc1cccc(NC(=O)c2ccc([N+](=O)[O-])o2)n1	66*
C/C=C(/C)C(=O)O[C@@H]1c2cc(OC)c(OC)c(OC)c2-c2c(cc3c(c2OC)OCO3)C[C@H](C)[C@]1(C)O	167*
CCn1cc(C(=O)NCc2cccnc2)c2cc(OC)c(OC)cc2c1=O	-45
Cc1noc(C)c1NC(=O)N(C)C[C@@H]1Oc2c(NS(=O)(=O)c3cn(C)cn3)cccc2C(=O)N([C@@H](C)CO)C[C@@H]1C	-54
COCCCNC(=O)c1ccc(CSCc2ccc(C)cc2)o1	-46
Cc1cccc(N2C(=O)C(Cl)=C(N3CCOCC3)C2=O)c1	-81
COc1cccc(CN2CCC(CO)(CC3CCCCO3)CC2)c1 (configuration not stated)	-100
CC(C)(C)NC(=O)C(=O)NNC(=O)c1cccc([N+](=O)[O-])c1	-57
SMILES	PGC1a Ac signal
O=[N+]([O-])c1cc(-c2ncccn2)c([N+](=O)[O-])s1	-61
C[C@@H]1CN([C@H](C)CO)C(=O)c2cccc(NC(=O)c3nc4ccccc4s3)c2O[C@@H]1CN(C)C(=O)Nc1ccc(F)cc1	-46
COc1cc(C2Nc3cccc4cccc(c34)N2)cc(OC)c1OC(C)=O	-45
COC(=O)c1ccc(Cl)c(NC(C)=O)c1	-47
CCC(=O)Nc1ccc2c(c1)OC[C@@H](C)N(C(=O)c1cnccn1)C[C@H](C)[C@H](OC)CN(C)C2=O	-59
O=C1c2ccsc2SCCN1Cc1cccc(Cl)c1	50*
N#C/C(=C/c1ccc(N2CCCCCC2)o1)c1ccc(F)cc1	91*
O=C(Cc1ccc(-n2cccc2)cc1)NCc1cccs1	58*
C[C@H]1CN([C@@H](C)CO)S(=O)(=O)c2ccc(C3=CCCC3)cc2O[C@@H]1CN(C)C	-59
O=C(/C=C/c1cccnc1)/C=C/c1cccnc1	-81
COc1cc(NC(=O)NCc2ccco2)ccc1-c1ccc(NC(=O)NCc2ccco2)cc1OC	-48
CCCCN(C)C1CCN(C(=S)Nc2cccc(OC)c2)CC1	-52
CC(C)c1ccc(/C=N/n2nnnc2Nc2ccccc2)cc1	-46
C/C(N)=C(/C#N)C(=O)COc1ncnc2ccc(Br)cc12	90*
O=C(CCl)N=c1sccn1Cc1ccccc1Cl	-52
COc1ccc(/C=N/NC(=O)Cn2cnc3ccccc3c2=O)cc1OC	-53
Cc1nnc2sc(-c3ccc(NC(=O)c4ccc(-c5ccc(Cl)cc5Cl)o4)cc3)nn12	98*
C=C1C(=O)O[C@H]2[C@H]1[C@@H](O)CC(=C)[C@@H]1CC(=O)[C@@H](C)[C@H]21	72*
CC(C)C(=O)Nc1ccc(NC(=O)c2ccc([N+](=O)[O-])cc2Cl)cc1	-52
O=C(Nc1ccc(C(F)(F)F)cc1)N1C[C@@H]2N[C@H](C1)C2c1ccc(-c2cccc(F)c2)cc1 (some centres not stated)	-62
CCN(CCCNC(=O)CN(C)S(=O)(=O)c1cccc2nsnc12)c1ccccc1	89*

Source: PubChem BioAssay
